From ChEMBL document CHEMBL3868592, “Analogues of Marine Guanidine Alkaloids Are in Vitro Effective against Trypanosoma cruzi and Selectively Eliminate Leishmania (L.) infantum Intracellular Amastigotes” (J Nat Prod, 2016)
Active and inactive are the calls of the source. The calls are words filed in the database; no cut-off is given here.

Tests used:
[1] = Cytotoxicity against mouse NCTC-929 cells assessed as decrease in cell viability after 48 hrs by MTT assay; type: toxicity
Procedure, shortened: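 NCTC clone 929 murine cells seeded at 6×10^4/well. Compound up to 150 μM for 48 h at 37 °C, 5% CO2. Viability read by MTT. CC50 from sigmoidal dose-response; mean of at least two independent experiments.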

[2] = Selectivity index, ratio of CC50 for mouse NCTC-929 cells to IC50 for Trypanosoma cruzi Y trypomastigote form infected in monkey LLC-MK2 cells; type: functional
Trypanosoma cruzi [3] = assay: Antitrypanosomal activity against Trypanosoma cruzi Y trypomastigote forms infected in monkey LLC-MK2 cells assessed as reduction in parasite viability after 24 hrs by resazurin assay; type: functional, cell-based; details: LLC-MK2, 24 h
Procedure, shortened: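 Y-strain trypomastigotes from LLC-MK2 cultures seeded at 1×10^6/well in RPMI-1640. Compounds up to 150 μM, 24 h at 37 °C, 5% CO2. Viability by resazurin (0.011% in PBS), read at 570 nm against drug-free and cell-free wells; 0.5% DMSO control. IC50 by sigmoidal dose-response curve fitting.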

Leishmania infantum [4] = assay: Antileishmanial activity against Leishmania infantum MHOM/BR/1972/LD amastigote forms infected in BALB/c mouse peritoneal macrophages assessed as reduction in parasite viability after 120 hrs by giemsa staining based light microscopy; type: functional
Procedure, shortened: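 BALB/c peritoneal macrophages seeded at 1×10^5/well for 24 h, then infected with hamster spleen-derived amastigotes (1:10 macrophage:amastigote, 24 h, 37 °C, 5% CO2). Compound exposure for 120 h, highest 100 μM. Cells MeOH-fixed and Giemsa-stained; infected macrophages counted out of 400 cells. IC50 from sigmoidal dose-response; at least two independent assays.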

Leishmania infantum [5] = assay: Antileishmanial activity against Leishmania infantum MHOM/BR/1972/LD promastigote forms […] assessed as reduction in parasite viability after 48 hrs by MTT assay; type: functional
Procedure, shortened: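 Late-growth-phase promastigotes (passage 5) seeded at 1×10^6/well in M-199. Compounds dissolved in DMSO, tested up to 100 μM, 48 h at 24 °C. Viability by MTT, OD 570 nm, against drug-free (100%) and cell-free blank wells; 0.5% DMSO control. IC50 from sigmoidal dose-response curves; ≥2 independent assays.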

[6] = Selectivity index, ratio of CC50 for mouse NCTC-929 cells to IC50 for Leishmania infantum MHOM/BR/1972/LD amastigote forms infected in BALB/c mouse macrophages; type: functional
Leishmania infantum [7] = assay: Induction of mitochondrial membrane potential loss in Leishmania infantum MHOM/BR/1972/LD promastigote form at 34 uM incubated for 60 mins by rhodamine-123 dye based fluorimetric assay; type: functional
Procedure, shortened: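 Promastigotes (2×10^6/mL) in HBSS-glucose exposed to compound for 60 min at 25 °C. Rhodamine-123 (0.3 μg/mL) then added, cells washed and resuspended in HBSS-Glc, and fluorescence read at ex 485/em 520 nm. Sodium azide 10 mM as positive control; background, DMSO and untreated controls included. Triplicates.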

Peritoneal macrophage [8] = assay: Antiinflammatory activity in BALB/c mouse peritoneal macrophages co-cultivated with splenocytes assessed as decrease in INF-gamma release at 15 uM after 48 hrs by flow cytometric analysis; type: functional
Procedure, shortened: (§1)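 Peritoneal macrophages from BALB/c mice seeded at 1.5×10^5 cells/well; after 24 h, infected where applicable with L. infantum spleen-derived amastigotes at 1:10 (macrophage:amastigote). After 24 h, cocultured where applicable with splenocytes at 6:1. Compound added for 48 h. Supernatant cytokines quantified with an inflammatory cytometric bead array by flow cytometry. Sham-treated infected macrophages served as reference.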

Splenocyte = assay: Antiinflammatory activity in splenocytes (unknown origin) assessed as decrease in MCP1 release at 15 uM after 48 hrs by flow cytometric analysis; type: functional, cell-based
Leishmania infantum [9] = assay: Induction of ROS generation in Leishmania infantum MHOM/BR/1972/LD promastigote form at 34 uM incubated for […] by H2DCF-DA probe based fluorimetric assay relative to untreated control; type: functional
Procedure, shortened: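 Promastigotes (2×10^6/well) washed in HBSS and exposed to compound for 60 min. H2DCFDA (5 μM) then added for 15 min. Fluorescence read at ex 485/em 520 nm. Sodium azide 10 mM as positive control; background, DMSO, untreated and cell-free controls included. Triplicates.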

Peritoneal macrophage [10] = assay: Antiinflammatory activity in BALB/c mouse peritoneal macrophages infected with Leishmania infantum MHOM/BR/1972/LD amastigote form cocultivated with splenocytes assessed as decrease in INF-gamma release at 15 uM after 48 hrs by flow cytometric analysis; type: functional; procedure, shortened: as §1
Leishmania infantum [11] = assay: Induction of plasma membrane permeability in Leishmania infantum MHOM/BR/1972/LD promastigote form assessed as increase in fluorescence intensity at 34 uM measured every 20 mins for 60 mins by SYTOX green dye based fluorimetric assay relative to control; type: functional
Procedure, shortened: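 Late-growth-phase promastigotes (passage 7) washed in PBS, seeded at 2×10^6/well and loaded with 1 μM SYTOX Green for 15 min at 24 °C. Compound added; fluorescence (ex 485/em 520 nm) read every 20 min over 60 min. 0.1% Triton X-100 defined maximal permeabilization. Background, DMSO, untreated and cell-free controls included. Triplicates.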

Trypanosoma cruzi [12] = assay: Potency index, ratio of benznidazole IC50 to compound IC50 for Trypanosoma cruzi Y trypomastigote forms infected in monkey LLC-MK2 cells; type: functional

SMILES | CC50 at 48 h [1] [µM] | Ratio CC50/IC50 [2] | IC50 (Trypanosoma cruzi [3]) [µM] | IC50 (Leishmania infantum [4]) [µM] | IC50 (Leishmania infantum [5]) [µM] | Ratio CC50/IC50 [6] | Activity (Leishmania infantum [7]) [%] | Activity (Peritoneal macrophage [8]) | Activity (Splenocyte) | Activity (Leishmania infantum [9]) [%] | Activity (Peritoneal macrophage [10]) | Activity (Leishmania infantum [11]) [%] | Ratio IC50 (Trypanosoma cruzi [12])
CCCC(=O)OCCCC[C@H]1C[C@H]2CC[C@H]3C[C@@H](C)[NH+]=C(N1)N23.F[B-](F)(F)F | > 150 | >2 | 49 | > 100 | > 100 | – | – | – | – | – | – | – | –
CCCCCCCCC[C@@H]1C[C@@H]2CC[C@H]3C(C(=O)O)[C@@H](C)N=C(N1)N23 (single isomer, unassigned; 16) | 60 | 0.9 | 69 | > 100 | 47 | – | – | – | – | – | – | – | –
CCCCCCCCC[C@@H]1C[C@@H]2CC[C@H]3C(C(=O)O)[C@@H](C)N=C(N1)N23.O=C(O)C(F)(F)F (single isomer, unassigned; 15) | 70 | 0.9 | 79 | 24 | 57 | 3 | – | – | – | – | – | – | –
F[B-](F)(F)F.c1ccc([C@@H]2C[C@@H]3CC[C@@H]4C[C@H](c5ccccc5)NC(=[NH+]2)N43)cc1 | 45 | 5 | 9 | 2 | 34 | 20 | 70 | Active | Active | 60 | Active | 10 | –
CCCCCCCCCCCC(=O)OCCCC[C@H]1C[C@H]2CC[C@H]3C[C@@H](C)[NH+]=C(N1)N23.F[B-](F)(F)F | 57 | 19 | 4 | > 100 | 48 | – | – | – | – | – | – | – | 4
CCCCCC(=O)OCCCC[C@H]1C[C@H]2CC[C@H]3C[C@@H](C)[NH+]=C(N1)N23.F[B-](F)(F)F | > 150 | >7 | 22 | > 100 | 109 | – | – | – | – | – | – | – | –
O=C(Cn1ccnc1[N+](=O)[O-])NCc1ccccc1 [BENZNIDAZOLE] | > 150 | >9 | 16 | – | – | – | – | – | – | – | – | – | –
CC(C)=CCC/C(C)=C/CNC(=N)N.Cl | 116 | 3 | 35 | 19 | 9 | 6 | – | – | – | – | – | – | –
C1CC[C@]2(C[C@H]3CC[C@H]4C[C@@]5(CCCCO5)[NH+]=C(N2)N34)OC1.F[B-](F)(F)F | > 150 | – | > 100 | 8 | > 100 | >19 | – | – | – | – | – | – | –
C[C@H](O)CCCCC[C@@H]1C[C@H]2CC[C@H]3C[C@@H](C)NC(=[NH+]1)N23.F[B-](F)(F)F | > 150 | – | > 100 | 49 | > 100 | >3 | – | – | – | – | – | – | –
CCCCCCCCCc1cc(CCCO)nc(N)n1 | 42 | 5 | 8 | 5 | 42 | 8 | – | – | – | – | – | – | –
C=CCOC(=O)C1=C(CCCCC[C@@H](C)O[Si](C(C)(C)C)(C(C)(C)C)C(C)(C)C)NC2=[N+]3[C@H](CC[C@@H]13)C[C@H](C)N2.CC(=O)[O-] | 2 | 2 | 0.9 | 0.8 | > 100 | 3 | – | – | – | – | – | – | 17
CCCCCCCCCC(=O)OCCCC[C@H]1C[C@H]2CC[C@H]3C[C@@H](C)[NH+]=C(N1)N23.F[B-](F)(F)F | 84 | 28 | 4 | > 100 | 59 | – | – | – | – | – | – | – | 4
CC(=O)OCCCC[C@H]1C[C@H]2CC[C@H]3C[C@@H](C)[NH+]=C(N1)N23.F[B-](F)(F)F | > 150 | >2 | 88 | > 100 | > 100 | – | – | – | – | – | – | – | –
CCCCCCCCCCCCCCCCOP(=O)([O-])OCC[N+](C)(C)C [MILTEFOSINE] | 122 | – | – | 17 | – | 7 | – | – | – | – | – | – | –
C[C@@H]1C[C@@H]2CC[C@@H]3C[C@H](CCCCO)NC(=N1)N32 | > 150 | – | > 100 | > 100 | > 100 | – | – | – | – | – | – | – | –
C[C@@H]1C[C@@H]2CC[C@@H]3C[C@H](CCCCO[Si](C(C)(C)C)(C(C)(C)C)C(C)(C)C)NC(=[NH+]1)N32.F[B-](F)(F)F | 65 | 16 | 4 | 18 | 7 | 4 | – | – | – | – | – | – | –
CCCCCCCC(=O)OCCCC[C@H]1C[C@H]2CC[C@H]3C[C@@H](C)[NH+]=C(N1)N23.F[B-](F)(F)F | 100 | 12 | 8 | > 100 | 53 | – | – | – | – | – | – | – | –
C[C@@H]1CCC[C@]2(CCN3CC[C@]4(CCC[C@@H](C)O4)NC3=N2)O1 | > 150 | – | > 100 | > 100 | > 100 | – | – | – | – | – | – | – | –
